Experiments:
Format in all cases: functional
[1] = system: Staphylococcus epidermidis; experiment: Antimicrobial activity against Staphylococcus epidermidis ATCC 12228 by broth dilution method
Staphylococcus aureus [2] = experiment: Antimicrobial activity against Staphylococcus aureus ATCC 29213 by broth dilution method; settings: Staphylococcus aureus, ATCC 29213
Staphylococcus aureus [3] = experiment: Bactericidal activity against methicillin-resistant Staphylococcus aureus clinical isolate 264 after 24 hrs; settings: isolate 264, 24 h
Outline: (§1)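 Bactericidal concentration: 0.1 ml from wells at the MIC dilution and the dilutions on either side was streaked onto tryptic soy agar and incubated 24 h. It was taken as the lowest drug concentration giving no growth (100% killing).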

Staphylococcus aureus [4] = experiment: Bactericidal activity against methicillin-resistant Staphylococcus aureus clinical isolate 260 after 24 hrs; settings: isolate 260, 24 h; outline: as §1
Staphylococcus aureus [5] = experiment: Bactericidal activity against methicillin-resistant Staphylococcus aureus clinical isolate 259 after 24 hrs; settings: isolate 259, 24 h; outline: as §1
Staphylococcus aureus [6] = experiment: Bactericidal activity against methicillin-resistant Staphylococcus aureus clinical isolate 257 after 24 hrs; settings: isolate 257, 24 h; outline: as §1
Staphylococcus aureus [7] = experiment: Bactericidal activity against methicillin-resistant Staphylococcus aureus clinical isolate 255 after 24 hrs; settings: isolate 255, 24 h; outline: as §1
Staphylococcus aureus [8] = experiment: Bactericidal activity against methicillin-resistant Staphylococcus aureus clinical isolate 238 after 24 hrs; settings: isolate 238, 24 h; outline: as §1
Staphylococcus aureus [9] = experiment: Bactericidal activity against methicillin-resistant Staphylococcus aureus clinical isolate 237 after 24 hrs; settings: isolate 237, 24 h; outline: as §1
Staphylococcus aureus [10] = experiment: Bactericidal activity against methicillin-resistant Staphylococcus aureus clinical isolate 236 after 24 hrs; settings: isolate 236, 24 h; outline: as §1
Staphylococcus aureus [11] = experiment: Bactericidal activity against methicillin-resistant Staphylococcus aureus clinical isolate 235 after 24 hrs; settings: isolate 235, 24 h; outline: as §1
Staphylococcus aureus [12] = experiment: Bactericidal activity against methicillin-resistant Staphylococcus aureus clinical isolate 232 after 24 hrs; settings: isolate 232, 24 h; outline: as §1
Staphylococcus aureus [13] = experiment: Bactericidal activity against methicillin-resistant Staphylococcus aureus clinical isolate 231 after 24 hrs; settings: isolate 231, 24 h; outline: as §1
Staphylococcus aureus [14] = experiment: Bactericidal activity against methicillin-resistant Staphylococcus aureus clinical isolate 227 after 24 hrs; settings: isolate 227, 24 h; outline: as §1
Staphylococcus aureus [15] = experiment: Bactericidal activity against methicillin-resistant Staphylococcus aureus clinical isolate 225 after 24 hrs; settings: isolate 225, 24 h; outline: as §1
Staphylococcus aureus [16] = experiment: Bactericidal activity against methicillin-resistant Staphylococcus aureus clinical isolate 215 after 24 hrs; settings: isolate 215, 24 h; outline: as §1
Staphylococcus aureus [17] = experiment: Bactericidal activity against methicillin-resistant Staphylococcus aureus clinical isolate 212 after 24 hrs; settings: isolate 212, 24 h; outline: as §1
Staphylococcus aureus [18] = experiment: Bactericidal activity against methicillin-resistant Staphylococcus aureus clinical isolate 207 after 24 hrs; settings: isolate 207, 24 h; outline: as §1
Staphylococcus aureus [19] = experiment: Bactericidal activity against methicillin-resistant Staphylococcus aureus clinical isolate 195 after 24 hrs; settings: isolate 195, 24 h; outline: as §1
Staphylococcus aureus [20] = experiment: Bactericidal activity against methicillin-resistant Staphylococcus aureus clinical isolate 178 after 24 hrs; settings: isolate 178, 24 h; outline: as §1
Staphylococcus aureus [21] = experiment: Bactericidal activity against methicillin-resistant Staphylococcus aureus clinical isolate 176 after 24 hrs; settings: isolate 176, 24 h; outline: as §1
Escherichia coli [22] = experiment: Bactericidal activity against Escherichia coli ATCC 11229 after 24 hrs; settings: ATCC 11229, 24 h
Outline: (§2)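 MBC: after MIC determination, 0.1 ml from the MIC well and from two dilutions either side streaked on tryptic soy agar, incubated 24 h; MBC taken as lowest concentration giving no growth (100% kill).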

[23] = system: Staphylococcus epidermidis; experiment: Bactericidal activity against Staphylococcus epidermidis ATCC 12228 after 24 hrs; settings: ATCC 12228, 24 h; outline: as §2
Staphylococcus aureus [24] = experiment: Bactericidal activity against Staphylococcus aureus ATCC 29213 after 24 hrs; settings: ATCC 29213, 24 h; outline: as §1
Candida parapsilosis = experiment: Antimicrobial activity against Candida parapsilosis ATCC 90030 by broth dilution method; settings: Lodderomyces parapsilosis
Nakaseomyces glabratus = experiment: Antimicrobial activity against Candida glabrata ATCC 18804 by broth dilution method
Candida albicans = experiment: Antimicrobial activity against Candida albicans ATCC 22019 by broth dilution method
Candida tropicalis = experiment: Antimicrobial activity against Candida tropicalis ATCC 750 by broth dilution method
Staphylococcus aureus [25] = experiment: Antimicrobial activity against methicillin-resistant Staphylococcus aureus clinical isolate by broth dilution method
Staphylococcus aureus [26] = experiment: Antimicrobial activity against methicillin-resistant Staphylococcus aureus clinical isolate 264 by broth dilution method
Staphylococcus aureus [27] = experiment: Antimicrobial activity against methicillin-resistant Staphylococcus aureus clinical isolate 260 by broth dilution method
Staphylococcus aureus [28] = experiment: Antimicrobial activity against methicillin-resistant Staphylococcus aureus clinical isolate 257 by broth dilution method
Staphylococcus aureus [29] = experiment: Antimicrobial activity against methicillin-resistant Staphylococcus aureus clinical isolate 259 by broth dilution method
Staphylococcus aureus [30] = experiment: Antimicrobial activity against methicillin-resistant Staphylococcus aureus clinical isolate 238 by broth dilution method
Staphylococcus aureus [31] = experiment: Antimicrobial activity against methicillin-resistant Staphylococcus aureus clinical isolate 255 by broth dilution method
Staphylococcus aureus [32] = experiment: Antimicrobial activity against methicillin-resistant Staphylococcus aureus clinical isolate 237 by broth dilution method
Staphylococcus aureus [33] = experiment: Antimicrobial activity against methicillin-resistant Staphylococcus aureus clinical isolate 236 by broth dilution method
Staphylococcus aureus [34] = experiment: Antimicrobial activity against methicillin-resistant Staphylococcus aureus clinical isolate 235 by broth dilution method
Staphylococcus aureus [35] = experiment: Antimicrobial activity against methicillin-resistant Staphylococcus aureus clinical isolate 232 by broth dilution method
Staphylococcus aureus [36] = experiment: Antimicrobial activity against methicillin-resistant Staphylococcus aureus clinical isolate 227 by broth dilution method
Staphylococcus aureus [37] = experiment: Antimicrobial activity against methicillin-resistant Staphylococcus aureus clinical isolate 231 by broth dilution method
Staphylococcus aureus [38] = experiment: Antimicrobial activity against methicillin-resistant Staphylococcus aureus clinical isolate 225 by broth dilution method
Staphylococcus aureus [39] = experiment: Antimicrobial activity against methicillin-resistant Staphylococcus aureus clinical isolate 215 by broth dilution method
Staphylococcus aureus [40] = experiment: Antimicrobial activity against methicillin-resistant Staphylococcus aureus clinical isolate 218 by broth dilution method
Staphylococcus aureus [41] = experiment: Antimicrobial activity against methicillin-resistant Staphylococcus aureus clinical isolate 212 by broth dilution method
Staphylococcus aureus [42] = experiment: Antimicrobial activity against methicillin-resistant Staphylococcus aureus clinical isolate 207 by broth dilution method
Staphylococcus aureus [43] = experiment: Antimicrobial activity against methicillin-resistant Staphylococcus aureus clinical isolate 205 by broth dilution method
Staphylococcus aureus [44] = experiment: Antimicrobial activity against methicillin-resistant Staphylococcus aureus clinical isolate 195 by broth dilution method
Staphylococcus aureus [45] = experiment: Antimicrobial activity against methicillin-resistant Staphylococcus aureus clinical isolate 178 by broth dilution method
Staphylococcus aureus [46] = experiment: Antimicrobial activity against methicillin-resistant Staphylococcus aureus clinical isolate 176 by broth dilution method
Pseudomonas aeruginosa = experiment: Antimicrobial activity against Pseudomonas aeruginosa ATCC 27853 by broth dilution method
Escherichia coli [47] = experiment: Antimicrobial activity against Escherichia coli ATCC 11229 by broth dilution method

CCCCCCCCCOc1ccc(CNC(CO)(CO)CO)cc1.Cl
4.529: -logMIC (Staphylococcus aureus [25])
8 µg/mL: MIC ([1]; Staphylococcus epidermidis, ATCC 12228) | MIC (Staphylococcus aureus [2]) | MIC50 (Staphylococcus aureus [25]; Staphylococcus aureus) | MIC (Staphylococcus aureus [26]) | MIC (Staphylococcus aureus [28]) | MIC (Staphylococcus aureus [29]) | MIC (Staphylococcus aureus [33]) | MIC (Staphylococcus aureus [34]) | MIC (Staphylococcus aureus [37]) | MIC (Staphylococcus aureus [38]) | MIC (Staphylococcus aureus [40]) | MIC (Staphylococcus aureus [43]) | MIC (Staphylococcus aureus [44]) | MIC (Staphylococcus aureus [46])
4 µg/mL: MIC (Nakaseomyces glabratus) | MIC (Candida albicans)
32 µg/mL: MBC (Staphylococcus aureus [3]) | MBC (Staphylococcus aureus [4]) | MBC (Staphylococcus aureus [5]) | MBC (Staphylococcus aureus [7]) | MBC (Staphylococcus aureus [8]) | MBC (Staphylococcus aureus [9]) | MBC (Staphylococcus aureus [11]) | MBC (Staphylococcus aureus [12]) | MBC (Staphylococcus aureus [13]) | MBC (Staphylococcus aureus [16]) | MBC (Staphylococcus aureus [19]) | MBC (Staphylococcus aureus [20]) | MBC (Staphylococcus aureus [21]) | MBC (Escherichia coli [22]) | MIC (Candida parapsilosis) | MIC (Staphylococcus aureus [30]) | MIC (Staphylococcus aureus [41])
> 256 µg/mL: MIC (Pseudomonas aeruginosa)
64 µg/mL: MBC (Staphylococcus aureus [6]) | MBC (Staphylococcus aureus [14]) | MBC (Staphylococcus aureus [17]) | MBC (Staphylococcus aureus [18]) | MIC (Candida tropicalis)
16 µg/mL: MBC (Staphylococcus aureus [10]) | MBC (Staphylococcus aureus [15]) | MBC [23] | MBC (Staphylococcus aureus [24]) | MIC90 (Staphylococcus aureus [25]; Staphylococcus aureus) | MIC (Staphylococcus aureus [27]) | MIC (Staphylococcus aureus [31]) | MIC (Staphylococcus aureus [32]) | MIC (Staphylococcus aureus [35]) | MIC (Staphylococcus aureus [36]) | MIC (Staphylococcus aureus [39]) | MIC (Staphylococcus aureus [42]) | MIC (Staphylococcus aureus [45]) | MIC (Escherichia coli [47]; Escherichia coli, ATCC 11229)
4.68: -logMIC [1]
4.38: -logMIC (Escherichia coli [47])

— ChEMBL document CHEMBL2380298, “Synthesis and antimicrobial activity of novel amphiphilic aromatic amino alcohols” (2013)
